An excerpt weighted towards active compounds, which were near 3.3% of everything screened.
M18AAP inhibitor: blocks P. falciparum M18 aspartyl aminopeptidase; recombinant PfM18AAP, H-Glu-NHMec fluorogenic cleavage; inhibition, % at 7.35 µM; 290,000 compounds, 1.2% hits;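 active = inhibition above the campaign mean inhibition over all tested compounds plus 3 SD, cut at about 28% in these data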;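 note: 0% = plate median of test compound wells and 100% = 2 mM ZnCl2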
sPLA2-III inh: Inhibits HGIII-sPLA2 liposome hydrolysis, primary screen; 370,000 compounds, 0.56% hits; Q9NZ20; inhibition, % at 12.2 µM; AID 743126; QFRET BODIPY PC-A2 liposome hydrolysis, fluorescence;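 active = inhibition above mean plus 3 SD of compounds lying within the high and low control bounds, cut at about 19% in these data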;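 note: 0% = median of test compound wells and 100% = no enzyme DMSO wells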
HTR2A ag: agonists of mouse serotonin 5-HT2A receptor (HTR2A); 360,000 compounds, 0.66% hits; activation, % at 7.6 µM; AID 624169; CHO-K1 mHTR2A beta-arrestin complementation, luminescence; percent of 30 µM serotonin response;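 active = activation above a run cutoff, the mean activation of all tested compounds plus 3 SD, cut at about 14% in these data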;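 note: 0% = plate median of compound wells and 100% = 30 µM serotonin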
Target sequence (P35363 whole entry, looked up): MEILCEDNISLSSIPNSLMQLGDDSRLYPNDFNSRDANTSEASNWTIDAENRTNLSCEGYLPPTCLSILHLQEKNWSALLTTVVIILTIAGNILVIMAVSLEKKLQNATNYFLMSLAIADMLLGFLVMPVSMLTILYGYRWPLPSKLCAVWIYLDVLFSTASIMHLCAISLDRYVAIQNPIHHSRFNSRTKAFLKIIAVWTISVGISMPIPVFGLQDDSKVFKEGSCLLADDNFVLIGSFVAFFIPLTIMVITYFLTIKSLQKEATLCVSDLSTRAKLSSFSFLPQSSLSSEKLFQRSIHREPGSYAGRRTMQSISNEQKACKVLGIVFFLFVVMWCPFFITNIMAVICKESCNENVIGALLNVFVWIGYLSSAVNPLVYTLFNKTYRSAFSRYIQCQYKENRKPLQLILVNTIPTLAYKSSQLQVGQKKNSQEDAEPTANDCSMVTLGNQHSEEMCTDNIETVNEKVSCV
NRP1-CendR mod: alters CendR peptide binding to human NRP-1; FAM-RPARPAR peptide binding to NRP-1, fluorescence polarization; inhibition, % at 25 µM; 360,000 compounds, 0.85% hits; AID 602438;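 active = inhibition or corrected inhibition above about 18%, plus a signal ratio from 0.5 to 1.5, limit read from the data, passing the limit was not always enough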
Hep lipid drop: hepatic lipid droplet formation modulation. inhibition, % at 6.5 µM. AID 1656. 240,000 compounds, 0.4% hits. AML12 mouse hepatocytes, oleate lipid droplets, BODIPY imaging;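 active = lipid droplet intensity inhibited by at least 50%, with more than 500 cells counted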
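Technique: fluorescence imaging, 20x objective, two fields per well / Assay system: AML12 hepatocytes (mouse) / Measure: % inhibition of lipid droplet signal / Doses: 6.5 µM single-point dosing / Incubation: overnight exposure / Reagent: 100 µM oleic acid challenge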
Arrestin-AP2 inh: blocks beta-arrestin peptide binding to AP2 adaptin; FITC-arrestin peptide / GST-AP2 beads, flow cytometry; AP2 beta2 appendage carries R879A mutation; inhibition, % at 10 µM; 340,000 compounds, 0.31% hits; AID 504490;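 active = inhibition above a set limit, near 3 SD of compounds lacking own fluorescence, cut at about 54% in these data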;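 note: plate controls were DMSO wells for no effect and 5 µM unlabelled arrestin peptide for full effect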
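System: GST-AP2 R879A glutathione beads; medium: PBS, Tween 20 0.05%, BSA 0.1%; reagent: fluorescein-tagged arrestin peptide at 50 nM final; schedule: pre-incubation 12 min, peptide binding 1 h, room temperature; detection: flow cytometry, FL1 (488/535 nm); read-out: inhibition as reduced fluorescein signal on beads, percent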
hGIII sPLA2 conf: human GIII-sPLA2 inhibition, confirmation; shares compounds with sPLA2-III inh; recombinant hGIII-sPLA2, BODIPY PC-A2 QFRET fluorescence; inhibition, % at 12.2 µM; 2,000 compounds, 34% hits; AID 743280;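 active = mean inhibition across triplicates above the hit cutoff set in the earlier primary screen, cut at about 19% in these data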;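 note: 0% = enzyme with DMSO and 100% = DMSO wells lacking enzyme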
535nm interf: counter-screen for HGIII-sPLA2 inhibitors: 535nm fluorescence interference. shares compounds with sPLA2-III inh. BODIPY FL product fluorescence interference, QFRET. inhibition, % at 12.2 µM. 2,000 compounds, 8.5% hits;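 active = average inhibition above the solvent-only control mean plus 3 SD, cut at about 6% in these data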;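 note: 0% = DMSO with substrate plus product and 100% = DMSO with substrate alone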
535nm interf DR: counter-screen for HGIII-sPLA2 inhibitors: 535nm fluorescence interference, dose response. shares compounds with sPLA2-III inh. BODIPY FL product fluorescence interference, cell-free. IC50, µM. 240 tested, under 10 active;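 active = IC50 at or below 10 µM; inactive = IC50 above 10 µM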
Active calls of the source: *.

CCOC(=O)Cc1csc(NC(=O)Nc2cccc(OC)c2)n1 was read as M18AAP inhibitor -13, sPLA2-III inh -10, HTR2A ag 0, NRP1-CendR mod 6, Hep lipid drop 3 and Arrestin-AP2 inh 4.
Screening O=C(NNC(=S)Nc1ccccc1)c1cc(Br)ccc1Cl returned M18AAP inhibitor 8, sPLA2-III inh 33*, HTR2A ag 0, NRP1-CendR mod 17, Hep lipid drop 13, Arrestin-AP2 inh -1, hGIII sPLA2 conf 28* and 535nm interf 6.1*.
COc1cccc(/C=N/NC(=S)NC2CC3CCC2C3)c1OC (configuration not stated) was read as M18AAP inhibitor -5, sPLA2-III inh -2, HTR2A ag -4, NRP1-CendR mod 11, Hep lipid drop 11 and Arrestin-AP2 inh 3.
CCCCC(=O)Nc1ccc(C(=O)NNC(=S)NC(=O)c2ccco2)cc1 was read as M18AAP inhibitor 10, sPLA2-III inh 20*, HTR2A ag -2, NRP1-CendR mod 8, Hep lipid drop 6, Arrestin-AP2 inh 9, hGIII sPLA2 conf 24* and 535nm interf -13.
`C#CCOCC1CNC(=S)O1` (configuration not stated) gave sPLA2-III inh 1, HTR2A ag -2 and NRP1-CendR mod 3.
COc1ccc(CC(=O)N(C)Cc2ccc(C(C)(C)C)cc2)cc1S(=O)(=O)N1CCOCC1 was read as M18AAP inhibitor -4, sPLA2-III inh -12, HTR2A ag 0, NRP1-CendR mod 0, Hep lipid drop 17 and Arrestin-AP2 inh 0.
For Clc1ccc(OCCCN2CCCCC2)c(Br)c1 the results were M18AAP inhibitor 5, sPLA2-III inh 22*, HTR2A ag -6, NRP1-CendR mod 16, Hep lipid drop -2, Arrestin-AP2 inh -6, hGIII sPLA2 conf -1 and 535nm interf -26.
O=C(N/N=C/c1c(O)ccc2ccccc12)c1ccc(CO)nc1 was read as M18AAP inhibitor 15, sPLA2-III inh 25*, HTR2A ag 0, NRP1-CendR mod -87, Hep lipid drop -32, Arrestin-AP2 inh 18, hGIII sPLA2 conf 12 and 535nm interf -6.
Screening Cc1cnc(NC(=O)C(C)N2C(=O)C3CC=CCC3C2=O)s1 (configuration not stated) returned M18AAP inhibitor 1, sPLA2-III inh 0, HTR2A ag 9, NRP1-CendR mod 3, Hep lipid drop -7 and Arrestin-AP2 inh 28.
`CC[C@@]1(c2cccc(Cl)c2)C(=O)N(C(=O)OC(C)C)N1C(=O)OC(C)C` gave sPLA2-III inh 3.
For C=CCN1C(=O)[C@H](CC(=O)NCCc2ccccc2OC)[C@@]2(C(=O)OCC)CCCC=C12 the results were sPLA2-III inh -6.
Screening C[C@H]1CN([C@@H](C)CO)C(=O)c2cc(Br)cnc2O[C@H]1CN(C)S(=O)(=O)c1ccccc1F returned sPLA2-III inh 2, HTR2A ag 9 and NRP1-CendR mod -19.
COC(=O)c1cccc(/C=N/NC(N)=S)c1O was read as M18AAP inhibitor 31*, sPLA2-III inh 21*, HTR2A ag -2, NRP1-CendR mod 10, Hep lipid drop -34, Arrestin-AP2 inh 8, hGIII sPLA2 conf 20* and 535nm interf -1.
`COC(=O)c1ccccc1NC(=O)NCC1CCN(Cc2ccc(OC)cc2)CC1` gave sPLA2-III inh 1.
`COc1cc(CN2CCc3ccccc3C2)ccc1O` gave M18AAP inhibitor -7, sPLA2-III inh -2, HTR2A ag -6, NRP1-CendR mod -3, Hep lipid drop -2 and Arrestin-AP2 inh -3.
COc1ccc(-c2sc3ccccc3c2/C=C/c2ccc(N)cc2)cc1 was read as sPLA2-III inh 22*, HTR2A ag 0, NRP1-CendR mod 9, Arrestin-AP2 inh -1, hGIII sPLA2 conf 28* and 535nm interf 13*.
For CC[C@@]1(C(=O)OC)N[C@H](CN(C)S(=O)(=O)c2ccc(-c3ccccc3)cc2)[C@@H]2C(=O)N(Cc3ccccc3)C(=O)[C@@H]21 the results were sPLA2-III inh 9, HTR2A ag -3, NRP1-CendR mod 4 and Arrestin-AP2 inh 1.
For C=CCNC(=S)NNC(=O)c1cccn(Cc2ccc(Cl)c(Cl)c2)c1=O the results were M18AAP inhibitor 8, sPLA2-III inh 25*, HTR2A ag 2, NRP1-CendR mod 7, Arrestin-AP2 inh 10, hGIII sPLA2 conf 31*, 535nm interf -5 and 535nm interf DR >122.
Cn1ccc2c(N3CCCCCCC3)cc3c(c21)C1CCC3O1 (configuration not stated) was read as sPLA2-III inh 20*, HTR2A ag 3, NRP1-CendR mod 12, hGIII sPLA2 conf 32*, 535nm interf -7 and 535nm interf DR >122.
`CCn1ncc(Cl)c1C(=O)NC(C)c1ccccc1` (configuration not stated) gave M18AAP inhibitor 10, sPLA2-III inh 21*, HTR2A ag 3, NRP1-CendR mod -8, Hep lipid drop 9, Arrestin-AP2 inh -1, hGIII sPLA2 conf 0 and 535nm interf -6.
Screening Oc1ccccc1/C=N/NC(=S)NC1CC2CCC1C2 (configuration not stated) returned M18AAP inhibitor 7, sPLA2-III inh 28*, HTR2A ag 6, NRP1-CendR mod 7, Hep lipid drop 6, Arrestin-AP2 inh -4, hGIII sPLA2 conf 18 and 535nm interf 7.3*.
`O=C(/C(=N\Nc1ccc(Br)cc1)Sc1nnnn1-c1ccccc1)c1ccccc1` gave M18AAP inhibitor -6, sPLA2-III inh 5, HTR2A ag 3, NRP1-CendR mod 2, Hep lipid drop 15 and Arrestin-AP2 inh 0.
For COC(=O)[C@]12C[C@H](CC(=O)NCC3CCCCC3)C(=O)N(CCc3ccc(OC)c(OC)c3)C1=C[C@H](C(C)C)O[C@@H]2C1CC1 the results were sPLA2-III inh -4.
`COc1ccccc1-n1c(SCC(N)=O)nnc1-c1ccc(S(=O)(=O)N2CCCCC2)cc1` gave M18AAP inhibitor -8, sPLA2-III inh 11, HTR2A ag 4, NRP1-CendR mod 0 and Arrestin-AP2 inh -2.
O=C(Nc1nc(-c2ccccc2)c(-c2ccccc2)s1)c1ccc(S(=O)(=O)N2CCCCC2)cc1 was read as M18AAP inhibitor 2, sPLA2-III inh 23*, HTR2A ag 0, NRP1-CendR mod 13, Hep lipid drop -1, Arrestin-AP2 inh 6, hGIII sPLA2 conf -8 and 535nm interf 2.
For CC1CCCCN1S(=O)(=O)c1cc2c(=O)nc3ccccn3c2cc1Cl (configuration not stated) the results were sPLA2-III inh 2.
NNC(=O)/C(=N/Nc1ccccc1)S(=O)(=O)c1ccc(Cl)cc1 was read as M18AAP inhibitor -2, sPLA2-III inh 35*, HTR2A ag 0, NRP1-CendR mod -17, Hep lipid drop 16, Arrestin-AP2 inh 2, hGIII sPLA2 conf 47*, 535nm interf 2 and 535nm interf DR >122.

High-throughput results deposited in PubChem by several laboratories.
